Laboratory results from ChEMBL document CHEMBL3627681, “Synthesis and biological evaluation of 1,3-diaryl pyrazole derivatives as potential antibacterial and anti-inflammatory agents” (2015).
≈ marks a conversion by molar mass, not a printed value.

How the values were obtained:
[1] = test system: Candida albicans; assay: Antifungal activity against Candida albicans 7535 by two-fold serial dilution method; assay type: functional
[2] = test system: Pseudomonas aeruginosa; assay: Antibacterial activity against Pseudomonas aeruginosa 2004 after 24 hrs by two-fold serial dilution method; assay type: functional; details: Pseudomonas aeruginosa, 2004, 24 h
How it was run: (§1)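 Broth microdilution in Mueller-Hinton broth over final concentrations of 64–0.5. Bacteria were grown to mid-log phase and diluted 1000-fold, then inoculated at 10⁵ CFU/mL. Compounds were dissolved in DMSO, with final DMSO at most 0.05%. Plates were incubated 24 h at 37 °C and growth read as absorbance at 650 nm. MIC is the concentration giving complete growth inhibition. Three independent runs.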

[3] = test system: Staphylococcus aureus; assay: Antibacterial activity against quinolone-resistant Staphylococcus aureus CCARM 3505 after 24 hrs by two-fold serial dilution method; assay type: functional; details: CCARM 3505, 24 h
How it was run: (§2)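 Broth microdilution in Mueller-Hinton broth. Bacteria grown to mid-log phase, diluted 1000-fold, and inoculated at 10⁵ CFU/mL. Test compounds in DMSO, final DMSO not above 0.05%, final concentrations 64-0.5 µg/mL. Incubation 24 h at 37 °C, growth read as absorbance at 650 nm. MIC taken as the lowest concentration giving complete growth inhibition. Run three times.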

[4] = test system: Staphylococcus aureus; assay: Antibacterial activity against Staphylococcus aureus 503 after 24 hrs by two-fold serial dilution method; assay type: functional; details: Staphylococcus aureus, 503, 24 h; how it was run: as §2
[5] = test system: Streptococcus mutans; assay: Antibacterial activity against Streptococcus mutans 3065 after 24 hrs by two-fold serial dilution method; assay type: functional; details: Streptococcus mutans, 3065, 24 h; how it was run: as §1
[6] = test system: Staphylococcus aureus; assay: Antibacterial activity against Staphylococcus aureus RN4220 after 24 hrs by two-fold serial dilution method; assay type: functional; details: RN4220, 24 h; how it was run: as §2
[7] = test system: Mus musculus; assay: Antiinflammatory activity in mouse assessed as inhibition of xylene-induced ear edema at 50 mg/kg, ip administered 30 mins before xylene challenge relative to control; assay type: functional
How it was run: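 Mice received compound freshly dissolved in DMSO, 50 mg/kg ip at 0.05 mL/20 g body weight; vehicle controls got DMSO alone. After 30 min, 20 µL xylene was applied to the right ear. After a further 30 min, 7 mm plugs were cut from treated and untreated ears and edema taken as their weight difference. Result is % edema reduction versus vehicle controls.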

[8] = test system: Escherichia coli; assay: Antibacterial activity against Escherichia coli KCTC 1924 after 24 hrs by two-fold serial dilution method; assay type: functional; details: KCTC 1924, 24 h; how it was run: as §1
[9] = test system: Salmonella typhimurium; assay: Antibacterial activity against Salmonella typhimurium 2421 after 24 hrs by two-fold serial dilution method; assay type: functional, Salmonella enterica subsp. enterica serovar Typhimurium; details: Salmonella enterica, 2421, 24 h; how it was run: as §1
[10] = test system: Staphylococcus aureus; assay: Antibacterial activity against methicillin-resistant Staphylococcus aureus CCARM 3167 after 24 hrs by two-fold serial dilution method; assay type: functional; details: CCARM 3167, 24 h; how it was run: as §2
[11] = test system: Escherichia coli; assay: Antibacterial activity against Escherichia coli CCARM 1356 after 24 hrs by two-fold serial dilution method; assay type: functional; details: CCARM 1356, 24 h; how it was run: as §1
[12] = test system: Pseudomonas aeruginosa; assay: Antibacterial activity against Pseudomonas aeruginosa 2742 after 24 hrs by two-fold serial dilution method; assay type: functional; details: Pseudomonas aeruginosa, 2742, 24 h; how it was run: as §1
[13] = test system: Staphylococcus aureus; assay: Antibacterial activity against quinolone-resistant Staphylococcus aureus CCARM 3519 after 24 hrs by two-fold serial dilution method; assay type: functional; details: CCARM 3519, 24 h; how it was run: as §2
[14] = test system: Staphylococcus aureus; assay: Antibacterial activity against methicillin-resistant Staphylococcus aureus CCARM 3506 after 24 hrs by two-fold serial dilution method; assay type: functional; details: CCARM 3506, 24 h; how it was run: as §2
[15] = test system: Staphylococcus aureus; assay: Antibacterial activity against Staphylococcus aureus 209 after 24 hrs by two-fold serial dilution method; assay type: functional; details: Staphylococcus aureus, 209, 24 h; how it was run: as §2

SMILES | MIC [1] [µg/mL] | MIC [2] [µg/mL] | MIC [3] [µg/mL] | MIC [4] [µg/mL] | MIC [5] [µg/mL] | MIC [6] [µg/mL] | inhibition in vivo at 50 mg/kg [7] [%] | MIC [8] [µg/mL] | MIC [9] [µg/mL] | MIC [10] [µg/mL] | MIC [11] [µg/mL] | MIC [12] [µg/mL] | MIC [13] [µg/mL] | MIC [14] [µg/mL] | MIC [15] [µg/mL]
CCC(C)n1ncn(-c2ccc(N3CCN(c4ccc(OCC5COC(Cn6cncn6)(c6ccc(Cl)cc6Cl)O5)cc4)CC3)cc2)c1=O (stereo not drawn) [ITRACONAZOLE] | 0.06 (≈ 0.085 µM) |  |  |  |  |  |  |  |  |  |  |  |  |  | 
N=C(N)N/N=C/c1cn(-c2ccc([N+](=O)[O-])cc2[N+](=O)[O-])nc1-c1ccccc1Cl | 2 (≈ 4.66 µM) | > 64 | 4 (≈ 9.33 µM) | 4 (≈ 9.33 µM) | 16 (≈ 37.3 µM) | 4 (≈ 9.33 µM) | 84.6 | 4 (≈ 9.33 µM) | 8 (≈ 18.7 µM) | 4 (≈ 9.33 µM) | 16 (≈ 37.3 µM) | > 64 | 8 (≈ 18.7 µM) | 4 (≈ 9.33 µM) | 8 (≈ 18.7 µM)
COc1c(N2C[C@@H]3CCCN[C@@H]3C2)c(F)cc2c(=O)c(C(=O)O)cn(C3CC3)c12 [MOXIFLOXACIN] | 0.5 (≈ 1.25 µM) | 2 (≈ 4.98 µM) |  | 2 (≈ 4.98 µM) | 0.25 (≈ 0.623 µM) | 0.25 (≈ 0.623 µM) |  |  | 0.5 (≈ 1.25 µM) |  | 128 (≈ 319 µM) |  | 4 (≈ 9.96 µM) |  | 
O=C(N/N=C/c1cn(-c2ccc([N+](=O)[O-])cc2[N+](=O)[O-])nc1-c1ccccc1Br)c1ccco1 | > 64 | > 64 | > 64 | > 64 | > 64 | > 64 | 17.5 | > 64 | > 64 | > 64 | > 64 | > 64 | > 64 | > 64 | > 64
CCn1cc(C(=O)O)c(=O)c2cc(F)c(N3CCNCC3)cc21 [NORFLOXACIN] |  |  | > 64 |  |  |  |  |  |  | 8 (≈ 25.1 µM) |  |  | > 64 | 4 (≈ 12.5 µM) | 
Cc1onc(-c2ccccc2)c1C(=O)N[C@@H]1C(=O)N2[C@@H]1SC(C)(C)[C@@H]2C(=O)O [OXACILLIN] |  |  | 1 (≈ 2.49 µM) |  |  |  |  |  |  | > 64 |  |  | 1 (≈ 2.49 µM) | > 64 | 
Cc1ccc(-c2nn(-c3ccc([N+](=O)[O-])cc3[N+](=O)[O-])cc2/C=N/NC(=O)c2ccco2)cc1 | > 64 | > 64 | > 64 | > 64 | > 64 | > 64 | 36 | > 64 | > 64 | > 64 | > 64 | > 64 | > 64 | > 64 | > 64
N=C(N)N/N=C/c1cn(-c2ccc([N+](=O)[O-])cc2[N+](=O)[O-])nc1-c1ccccc1Br | 2 (≈ 4.23 µM) | > 64 | 4 (≈ 8.45 µM) | 4 (≈ 8.45 µM) | 16 (≈ 33.8 µM) | 4 (≈ 8.45 µM) | 78.1 | 4 (≈ 8.45 µM) | 16 (≈ 33.8 µM) | 4 (≈ 8.45 µM) | 16 (≈ 33.8 µM) | > 64 | 8 (≈ 16.9 µM) | 4 (≈ 8.45 µM) | 8 (≈ 16.9 µM)
OC(Cn1cncn1)(Cn1cncn1)c1ccc(F)cc1F [FLUCONAZOLE] | 1 (≈ 3.27 µM) |  |  |  |  |  |  |  |  |  |  |  |  |  | 
N=C(N)N/N=C/c1cn(-c2ccc([N+](=O)[O-])cc2[N+](=O)[O-])nc1-c1ccccc1[N+](=O)[O-] | 8 (≈ 18.2 µM) | > 64 | 16 (≈ 36.4 µM) | 16 (≈ 36.4 µM) | 32 (≈ 72.8 µM) | 16 (≈ 36.4 µM) | 58.3 | 16 (≈ 36.4 µM) | 32 (≈ 72.8 µM) | 16 (≈ 36.4 µM) | 32 (≈ 72.8 µM) | > 64 | 32 (≈ 72.8 µM) | 8 (≈ 18.2 µM) | 32 (≈ 72.8 µM)
